In ChEMBL document CHEMBL4038284, “Synthesis of novel quinoline-based 4,5-dihydro-1H-pyrazoles as potential anticancer, antifungal, antibacterial and antiprotozoal agents” (Eur J Med Chem, 2017):
In brackets after ≈: the same amount, converted by molar mass.

What was measured:
Format in all cases: functional
Escherichia coli = experiment: Bactericidal activity against Escherichia coli ATCC 25922 after 24 hrs by resazurin dye based microdilution assay; conditions: ATCC 25922, 24 h
Staphylococcus aureus [1] = experiment: Bactericidal activity against methicillin-sensitive Staphylococcus aureus ATCC 25923 after 24 hrs by resazurin dye based microdilution assay; conditions: ATCC 25923, 24 h
Staphylococcus aureus [2] = experiment: Bactericidal activity against methicillin-resistant Staphylococcus aureus ATCC 43300 after 24 hrs by resazurin dye based microdilution assay; conditions: ATCC 43300, 24 h
Summary of the method: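 3 µL of each dilution with no visible growth was plated onto trypticase agar. Gentamicin as control. Duplicate, replicated at least three times.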

CCRF-CEM = experiment: Growth inhibition of human CCRF-CEM cells incubated for 48 hrs by sulforhodamine B assay
Summary of the method: (§1)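 NCI 60-line screen. Cells in RPMI-1640 with 5% FBS and 2 mM L-glutamine, preincubated 24 h, then time-zero plates TCA-fixed. Compounds from DMSO stocks given at five final concentrations (100, 10, 1.0, 0.1, 0.01 µM) for 48 h at 37 °C, 5% CO2. Cells fixed with 10% TCA, SRB-stained, read at 515 nm. GI50 is the concentration giving 50% lower net protein increase versus control.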

ACHN = experiment: Growth inhibition of human ACHN cells incubated for 48 hrs by sulforhodamine B assay; summary of the method: as §1
K562 = experiment: Growth inhibition of human K562 cells incubated for 48 hrs by sulforhodamine B assay; conditions: K562, 48 h; summary of the method: as §1
OVCAR-4 = experiment: Growth inhibition of human OVCAR4 cells incubated for 48 hrs by sulforhodamine B assay; conditions: OVCAR-4, 48 h
Summary of the method: (§2)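 Five-dose NCI SRB assay at 100, 10, 1.0, 0.1 and 0.01 μM for 48 h at 37 °C, 5% CO2. Medium was RPMI-1640 with 5% FBS and 2 mM glutamine. Time-zero plates were TCA-fixed at compound addition, A515 read after SRB staining. GI50 was solved from [(Ti−Tz)/(C−Tz)]×100 = 50. Values beyond the tested range are given as > or <.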

BT-549 = experiment: Growth inhibition of human BT549 cells incubated for 48 hrs by sulforhodamine B assay; conditions: BT-549, 48 h
Summary of the method: (§3)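 NCI five-dose SRB assay (100, 10, 1.0, 0.1, 0.01 µM) with 48 h exposure in RPMI-1640 with 5% FBS and 2 mM L-glutamine. Cells fixed with TCA and stained with SRB, read at 515 nm. GI50 is the concentration where [(Ti−Tz)/(C−Tz)]×100 = 50.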

HCT-116 = experiment: Growth inhibition of human HCT116 cells incubated for 48 hrs by sulforhodamine B assay; conditions: HCT-116, 48 h; summary of the method: as §3
SNB-19 = experiment: Growth inhibition of human SNB19 cells incubated for 48 hrs by sulforhodamine B assay; conditions: SNB-19, 48 h
Summary of the method: (§4)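 NCI-60 panel cells grown in RPMI-1640 with 5% FBS and 2 mM L-glutamine, preincubated 24 h at 37 °C/5% CO2. Time-zero plates were TCA-fixed at compound addition. DMSO stocks were diluted in medium and tested at five final concentrations (100, 10, 1.0, 0.1, 0.01 µM) for 48 h. Cells were TCA-fixed, stained with SRB and read at 515 nm. GI50 = 50% lower net protein increase versus control.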

SK-OV-3 = experiment: Growth inhibition of human SKOV3 cells incubated for 48 hrs by sulforhodamine B assay; conditions: SK-OV-3, 48 h; summary of the method: as §1
SN12C = experiment: Growth inhibition of human SN12C cells incubated for 48 hrs by sulforhodamine B assay; summary of the method: as §4
SR = experiment: Growth inhibition of human SR cells incubated for 48 hrs by sulforhodamine B assay; summary of the method: as §1
OVCAR-3 = experiment: Growth inhibition of human OVCAR3 cells incubated for 48 hrs by sulforhodamine B assay; conditions: OVCAR-3, 48 h; summary of the method: as §2
HT-29 = experiment: Growth inhibition of human HT-29 cells incubated for 48 hrs by sulforhodamine B assay; conditions: HT-29, 48 h; summary of the method: as §2
786-0 = experiment: Growth inhibition of human 786-0 cells incubated for 48 hrs by sulforhodamine B assay; conditions: 786-0, 48 h; summary of the method: as §3
HCC 2998 = experiment: Growth inhibition of human HCC2998 cells incubated for 48 hrs by sulforhodamine B assay; conditions: HCC 2998, 48 h, read-out: LC50 (the source's name); summary of the method: as §1
HOP-92 = experiment: Growth inhibition of human HOP92 cells incubated for 48 hrs by sulforhodamine B assay; conditions: HOP-92, 48 h; summary of the method: as §2
COLO 205 = experiment: Growth inhibition of human COLO205 cells incubated for 48 hrs by sulforhodamine B assay; conditions: COLO 205, 48 h; summary of the method: as §3
SK-MEL-5 = experiment: Growth inhibition of human SK-MEL-5 cells incubated for 48 hrs by sulforhodamine B assay; conditions: SK-MEL-5, 48 h; summary of the method: as §1
KM12 = experiment: Growth inhibition of human KM12 cells incubated for 48 hrs by sulforhodamine B assay; conditions: KM12, 48 h; summary of the method: as §2
SW-620 = experiment: Growth inhibition of human SW620 cells incubated for 48 hrs by sulforhodamine B assay; conditions: SW-620, 48 h; summary of the method: as §4
SF-295 = experiment: Growth inhibition of human SF295 cells incubated for 48 hrs by sulforhodamine B assay; conditions: SF-295, 48 h; summary of the method: as §2
M14 = experiment: Growth inhibition of human M14 cells incubated for 48 hrs by sulforhodamine B assay; conditions: M14, 48 h; summary of the method: as §2
Hs-578T = experiment: Growth inhibition of human Hs578T cells incubated for 48 hrs by sulforhodamine B assay; summary of the method: as §2
T47D = experiment: Growth inhibition of human T47D cells incubated for 48 hrs by sulforhodamine B assay; summary of the method: as §4
A498 = experiment: Growth inhibition of human A498 cells incubated for 48 hrs by sulforhodamine B assay; conditions: A498, 48 h; summary of the method: as §1
Malme-3M = experiment: Growth inhibition of human MALME-3M cells incubated for 48 hrs by sulforhodamine B assay; summary of the method: as §2
MOLT-4 = experiment: Growth inhibition of human MOLT4 cells incubated for 48 hrs by sulforhodamine B assay; conditions: MOLT-4, 48 h; summary of the method: as §1
NCI-H226 = experiment: Growth inhibition of human NCI-H226 cells incubated for 48 hrs by sulforhodamine B assay; conditions: NCI-H226, 48 h; summary of the method: as §1
HOP-62 = experiment: Growth inhibition of human HOP62 cells incubated for 48 hrs by sulforhodamine B assay; conditions: HOP-62, 48 h; summary of the method: as §3
[3] = read-out: LC50 (the source's name)

O=Cc1cccc(Nc2ccnc3cc(Cl)ccc23)c1
MBC (Escherichia coli): 500 µg/mL (≈ 1770 µM) | MBC (Staphylococcus aureus [1]): 500 µg/mL (≈ 1770 µM) | MBC (Staphylococcus aureus [2]): > 1000 µg/mL

COc1ccc(C(=O)/C=C/c2cccc(Nc3ccnc4cc(Cl)ccc34)c2)cc1
GI50 (CCRF-CEM): 2880 nM | CC50 (CCRF-CEM; [3]): > 100000 nM | GI50 (ACHN): 1730 nM | CC50 (ACHN; [3]): > 100000 nM | GI50 (K562): 1640 nM | CC50 (K562; [3]): 83800 nM | GI50 (OVCAR-4): 1000 nM | GI50 (BT-549): 1870 nM | CC50 (BT-549; [3]): > 100000 nM | GI50 (HCT-116): 840 nM | LC50 (concentration killing 50% of cells) (HCT-116): > 100000 nM | GI50 (SNB-19): 2260 nM | CC50 (SNB-19; [3]): > 100000 nM | GI50 (SK-OV-3): 2220 nM | CC50 (SK-OV-3; [3]): > 100000 nM | GI50 (SN12C): 1300 nM | CC50 (SN12C; [3]): > 100000 nM | GI50 (SR): 490 nM | CC50 (SR; [3]): > 100000 nM | GI50 (OVCAR-3): 1690 nM | CC50 (OVCAR-3; [3]): > 100000 nM | GI50 (HT-29): 1640 nM | LC50 (HT-29): > 100000 nM | GI50 (786-0): 1480 nM | LC50 (786-0): 77700 nM | CC50 (HCC 2998): > 100000 nM | GI50 (HOP-92): 1090 nM | LC50 (concentration giving 50% net cell kill) (HOP-92): > 100000 nM | GI50 (COLO 205): 3850 nM | CC50 (COLO 205; [3]): > 100000 nM | GI50 (SK-MEL-5): 1320 nM | CC50 (SK-MEL-5; [3]): > 100000 nM | GI50 (KM12): 2450 nM | CC50 (KM12; [3]): > 100000 nM | GI50 (SW-620): 1980 nM | CC50 (SW-620; [3]): > 100000 nM | GI50 (SF-295): 690 nM | CC50 (SF-295; [3]): > 100000 nM | GI50 (M14): 1600 nM | CC50 (M14; [3]): > 100000 nM | GI50 (Hs-578T): 3180 nM | CC50 (Hs-578T; [3]): > 100000 nM | GI50 (T47D): 660 nM | CC50 (T47D; [3]): > 100000 nM | GI50 (A498): 3000 nM | CC50 (A498; [3]): > 100000 nM | GI50 (Malme-3M): 1790 nM | CC50 (Malme-3M; [3]): > 100000 nM | GI50 (MOLT-4): 2900 nM | CC50 (MOLT-4; [3]): > 100000 nM | GI50 (NCI-H226): 1780 nM | CC50 (NCI-H226; [3]): > 100000 nM | GI50 (HOP-62): 1440 nM | CC50 (HOP-62; [3]): > 100000 nM
